The full list was thinned out, with hits kept by preference.
Insulin prom act = TRM-6 insulin promoter activation; 130,000 compounds, 0.81% hits; TRM-6 cells, insulin promoter eGFP reporter, imaging; plate-scaled: unstimulated 0, stimulated control 100; activation, % at 2 µM; AID 1296;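 active = activation at 2 µM above a set limit, confirmed on inspection of the cell images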;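 also: share of cells whose green reporter signal exceeds an intensity cutoff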
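System: human fetal islet-derived TRM-6 cells with tamoxifen-inducible insulin promoter–eGFP reporter; input: seeding density of 1,000 cells per well; buffer or medium: Low-glucose (5.5 mM) medium with tamoxifen; incubation: compound exposure 48 h, 37 °C; measured by: high-content imaging of fixed cells with Hoechst nuclear stain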
Hits are given with their value; . = inactive; [ ] = remark or other dose.

SMILES	Insulin prom act
CC(NC(=O)Cc1ccccc1)C1COc2ccccc2O1 (stereo unspecified)	.
COc1ccc(C(=O)NCCSC2CCCCC2)cc1	.
CCOc1cccc(OCCCCn2ccnc2)c1	.
CCN(CC)S(=O)(=O)c1ccc(OC)c(NC(=O)c2cc([N+](=O)[O-])ccc2Cl)c1	.
COn1c(SCc2ccccc2)nc2ccccc2c1=O	.
CN(C(=S)NC(=O)c1ccccc1Br)C1CCCCC1	222.6
O=C(Nc1ccc2c(c1)OCO2)c1ccc(CN2CCOCC2)cc1	.
O=C(Nc1ccc(Br)cc1)C1CC=CCC1C(=O)OCC1CCCO1 (stereo unspecified)	.
O=C(O)Cc1cc(C(=O)Nc2ccc(Br)cc2)sc1-c1ccccc1	.
COc1ccc(CCn2nnnc2C(C(C)C)N2CCN(c3ncccn3)CC2)cc1OC (stereo unspecified)	170.0
Nc1ncnc2nc(N3CCN(C(=O)c4ccccc4)CC3)[nH]c12	.
N#Cc1c2c(c(=S)n(-c3ccccc3)c1N)CCCC2	273.3
CCOC(=O)N1CCN(/C=C(\C#N)c2nc3ccccc3s2)CC1	.
Cc1cc2cc(CN(Cc3cccs3)C(=S)NCC3CCCO3)c(=O)[nH]c2cc1C (stereo unspecified)	.
O=C(COn1nnc2ccc(C(F)(F)F)cc21)Nc1c(Cl)cccc1Cl	.
CCOc1ccc(-n2c(Cc3cc(=O)[nH]c(=O)[nH]3)nnc2SCC(=O)Nc2nnc(C)s2)cc1	.
CCN(CC)CCn1c(=N)n(CC(O)c2ccco2)c2ccccc21 (stereo unspecified)	507.7
O=C(CCc1nc2ccccc2[nH]c1=O)OCC(=O)c1cccc2ccccc12	83
O=c1c2ccsc2ncn1Cc1ccccc1F	.
COc1ccc(/C=C2\CC/C(=C\c3ccc(OC)cc3OC)C2=O)c(OC)c1	527
COc1ccc2oc(C(F)(F)C(F)F)cc(=O)c2c1	.
CCN(CC)c1ccc(/C=C/C(=O)C2C(=O)C=C(C)OC2=O)cc1 (stereo unspecified)	809[fluoresces]
COc1cccc(NC(=O)CCc2nc(-c3ccccc3F)no2)c1	.
O=c1oc2ccc(Br)cc2cc1S(=O)(=O)c1ccc(F)cc1	.
O=C(CC1SC(=Nc2ccccc2)N(CCc2c[nH]c3ccccc23)C1=O)Nc1ccccc1F (stereo unspecified)	.
SMILES	Insulin prom act
CCOC(=O)c1c(-c2ccncc2)csc1N	460
COc1ccccc1NS(=O)(=O)c1cc(NC(=O)c2cc3ccccc3oc2=O)ccc1C	.
CCOc1ccc(C(=O)N/N=C/c2cc(Cl)ccc2[N+](=O)[O-])cc1	.
O=C(Nc1ccc(N2CCOCC2)cc1)Nc1ccc2nsnc2c1	.
O=C(CCCCCN1C(=O)c2ccccc2C1=O)Nc1ccc2c(c1)OCCO2	.
CCOCCCNC(=O)CN1C(=O)/C(=C/c2ccccc2)Sc2ccccc21	313
CC(=O)c1c(C)oc2c1C(=O)c1ccccc1C2=O	.
N#C/C(=C\c1ccc(N2CCOCC2)o1)c1nc2ccccc2[nH]1	142.1
O=C(Nn1c(Cc2cccs2)nc2ccccc2c1=O)c1ccc(F)c(F)c1	419
O=C(NCCCN1CCCC1=O)c1ccc(Cl)c(NS(=O)(=O)c2ccc(F)cc2)c1	.
COc1ccc(CNC(=O)CSc2nc(C)cs2)cc1	.
CCOc1cc(CN2CCN(C(=O)c3ccco3)CC2)ccc1OC	.
Cc1ccc(C(=O)C(C)OC(=O)c2cc3cc([N+](=O)[O-])ccc3oc2=O)cc1 (stereo unspecified)	.
COc1ccc(/C=N/NC(=O)CC(=O)NCc2cccnc2)cc1	.
CC(C)CNS(=O)(=O)c1ccc(CCC(=O)N2CCN(Cc3ccc4c(c3)OCO4)CC2)cc1	469
CCC1CCCCN1C(=O)c1c[nH]c2ccc(S(=O)(=O)N(C)c3ccc(Cl)cc3)cc2c1=O (stereo unspecified)	.
O=C(Nc1ccc(Cl)cc1C(=O)Nc1ccc(Br)cn1)c1ccco1	600
CCC(=O)c1ccc(OC(=O)c2ccc(Br)o2)cc1	.
CC(C)NC(=O)COC(=O)c1cc(Br)ccc1Cl	.
Cc1ccc(NC(=O)C(Cc2ccccc2)N2C(=O)C3C4CCC(C4)C3C2=O)cc1Cl (stereo unspecified)	.
CCCCSC(=S)NC1CCS(=O)(=O)C1 (stereo unspecified)	.
COc1ccc(OCc2nc(N)nc(Nc3ccc(C)cc3)n2)cc1	.
CCN(CC)CC#CC(OC)(c1ccccc1)c1ccccc1	.
Cc1onc(-c2ccccc2Cl)c1C(=O)Nc1ccc(N2CCOCC2)cc1	.
CSc1ccc(C#N)cc1NC(=O)c1ccc(Cl)nc1	.
SMILES	Insulin prom act
COc1ccc(CCN(Cc2ccc(C(C)C)cc2)S(=O)(=O)c2ccc(S(=O)(=O)N(C)C)cc2)cc1OC	.
Cc1nn(Cc2ccc(C(=O)Nc3ccc(Br)c4cccnc34)o2)c(C)c1Br	.
O=C(OCCN(C1=NS(=O)(=O)c2ccccc21)c1ccccc1Cl)c1ccc(Cl)cc1	.
CCCCNC(=O)C1CCCN(S(=O)(=O)CC)C1 (stereo unspecified)	.
Cc1nc(N2CCN(S(=O)(=O)c3ccccc3)CC2)c2cc(-c3ccccc3)sc2n1	81
CC(=O)c1cn(CC(=O)Nc2ccc(C)cc2)c2ccccc12	.
CS(=O)(=O)c1ccccc1-c1nc(-c2ccc(C(F)(F)F)cc2)no1	.
NC(=O)C1CCN(C2CC(=O)NC2=O)CC1 (stereo unspecified)	.
O=C(Cc1ccc(-n2cccc2)cc1)NC1CCCCCC1	.
Cc1ccc(-c2cnc3c(Cl)c(C)nn3c2)cc1	.
COc1ccc(-n2c(Cc3cc(=O)[nH]c(=O)[nH]3)nnc2SCC(=O)Nc2cc(C(F)(F)F)ccc2Cl)cc1	255
FC(F)(F)c1nnc(-c2ccccc2)nc1N1CCOCC1	.
COc1ccc(CC(=O)N2CC(C)CC(C)C2)cc1 (stereo unspecified)	.
O=C1N(Cc2cccc(Cl)c2)C[C@@H]2C[C@@H](c3ccco3)N3CCC[C@@]123	683
COc1ccc(-c2nc(N)n(C(=O)c3ccccc3)n2)cc1	.
Cc1cc(C(=O)Nc2cnn(Cc3ccc(Cl)cc3Cl)c2)no1	.
CCOC(=O)C1=C(C)C(c2ccccc2O)NC(=O)N1 (stereo unspecified)	.
COc1ccc(N/C=C\C(=O)c2ccc3c(c2)OCO3)cc1	.
CCC(C)(C)NC(=O)C(c1ccc(OC)cc1)N(Cc1cccs1)C(=O)CCC(=O)Nc1cc(C)on1 (stereo unspecified)	600
O=C(O)CSc1nc2c(c(C(F)(F)F)n1)CCCC2	.
COc1ccc(CCNC2CC(=O)N(N(C)C)C2=O)cc1OC (stereo unspecified)	.
COCC(=O)Nc1ccc(S(=O)(=O)Nc2cc(C)nc(C)n2)cc1	.
COc1cccc(NC(=O)COc2ccc(S(=O)(=O)NC(C)C)cc2)c1	.
COc1cc(/C=C(\C#N)c2nc3ccccc3s2)ccc1OCC(=O)Nc1ccccc1	.
COc1cccc(C2C(C(=O)c3ccc(C)o3)=C(O)C(=O)N2CCCN(C)C)c1 (stereo unspecified)	.
SMILES	Insulin prom act
Cc1cc(Cl)c(OCCCN2CCCCC2)c(Br)c1	.
O=C(Nc1ccc(Cc2ccc(NC(=O)C3CC3)cc2)cc1)C1CC1	.
COC(=O)C1=C(C)NC(=S)NC1c1ccc(-c2cccc(Cl)c2)o1 (stereo unspecified)	.
Cn1cc(/C=C2/SC(=O)N(CC(=O)Nc3ccc4c(c3)OCO4)C2=O)c2ccccc21	.
CC(=O)Nc1ccc(C(=O)CSc2ncn(-c3ccccc3)n2)cc1	.
COC(=O)CCSCC(=O)N1N=C(c2ccc(Br)cc2)CC1c1cccc(OC)c1OC (stereo unspecified)	387
